pIC50: −log10 of the molar value.
Legend:
[1] = tested on: human rotavirus (Wa-1 strain); assay: Antirotavirus activity by cytopathic effect; format: cell-based; details: for pIC50: human rotavirus, NA = no antiviral activity; for antiviral (antirotavirus) activity in words: non-cytotoxic concentrations
In short: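 MA104 cells grown in 199 medium with 10% fetal bovine serum, penicillin G, streptomycin and amphotericin B at 37 °C, 5% CO2, were infected with human rotavirus Wa-1, which had been propagated in MA104 cells with trypsin (5 μg/ml) and titred as TCID50/ml. Test compound was dissolved in 1% DMSO in 199 medium and filter-sterilised. Read-out was cytopathic-effect inhibition. IC50 came from linear regression of concentration–effect curves, as the mean of three independent experiments.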

MA104 cells = assay: Cytotoxicity by microscopical cell morphology evaluation; format: cell-based; details: mean of three independent experiments
In short: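 Toxicity to MA104 cells was scored by microscopic assessment of cell morphology. Cells were grown in 199 medium with 10% fetal bovine serum and antibiotics at 37 °C in humidified 5% CO2. Test compound was dissolved in 1% DMSO in 199 medium and filtered at 0.22 μm. CC50 was estimated by linear regression of concentration–effect curves, as the mean of three independent experiments.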

rotavirus = rotavirus infection in vitro; cited from earlier work

Row | pIC50 ([1]; flavonols (Table 1)) | Compound | CC50 (MA104 cells; flavonols (Table 1)) | antiviral (antirotavirus) activity in words [1] | other results
1 | 4.39 | CCCCOc1ccc(-c2oc3ccccc3c(=O)c2O)cc1 [compound 24] | 201 µM |  | 
2 | 5.44 | CCc1ccc(-c2oc3ccccc3c(=O)c2O)cc1 [compound 21] | 14.7 µM | Antiviral activity was provided | 
3 |  | COc1ccc(-c2oc3c(OC)c(OC)c(OC)c(OC)c3c(=O)c2OC)cc1OC [compound 57] |  | weak antirotavirus activity | pIC50 ([1]; flavones (Table 2)): 4.74; CC50 (MA104 cells; flavones (Table 2)): 36.1 µM
4 | 5.10 | CCOc1ccc(-c2oc3ccccc3c(=O)c2O)cc1OCC [compound 18] | 47.8 µM | promising antiviral activity | 
5 | 4.76 | O=c1c(O)c(-c2ccc(OCc3ccccc3)cc2)oc2cc(OCc3ccccc3)ccc12 [compound 39] | 69.3 µM | Antiviral activity was provided | 
6 |  | O=c1c(O)c(-c2ccccc2O)oc2ccccc12 [compound 1] | 61.4 µM | did not grant antiviral activity | 
7 | 4.92 | CCOc1ccc(-c2oc3cc(OCC)ccc3c(=O)c2O)cc1 [compound 36] | 47.8 µM | antiviral activity was detected | 
8 | 5.10 | CCOc1cccc(-c2oc3cc(OCC)ccc3c(=O)c2O)c1 [compound 37] | 47.8 µM | antiviral activity was detected | 
9 |  | O=c1c(O)c(-c2ccc(O)cc2)oc2ccccc12 [compound 3] | 61.4 µM | did not grant antiviral activity | 
10 | 4.12 | CCCCOc1ccccc1-c1oc2ccccc2c(=O)c1O [compound 23] | 302 µM |  | 
11 |  | COc1ccc(-c2oc3c(OC)c(OC)c(OC)c(O)c3c(=O)c2OC)cc1O [compound 60] |  |  | pIC50 ([1]; flavones (Table 2)): 4.11; CC50 (MA104 cells; flavones (Table 2)): 77.2 µM
12 |  | COc1ccc2oc(-c3ccccc3)c(O)c(=O)c2c1 [compound 29] | 29.1 µM |  | 
13 |  | COc1ccccc1-c1oc2ccccc2c(=O)c1O [compound 8] | 44.7 µM | antiviral action was not observed | 
14 |  | CCOc1ccccc1-c1oc2ccccc2c(=O)c1O [compound 15] | 111 µM |  | 
15 | 4.76 | COc1ccc(-c2oc3ccc(OC)cc3c(=O)c2O)cc1 [compound 32] | 105 µM |  | 
16 | 4.99 | CCCCOc1ccc(-c2oc3ccccc3c(=O)c2O)c(OCCCC)c1 [compound 26] | 40.8 µM |  | 
17 |  | C[C@@H]1O[C@@H](OC[C@H]2O[C@@H](Oc3c(-c4ccc(O)c(O)c4)oc4cc(O)cc(O)c4c3=O)[C@H](O)[C@@H](O)[C@@H]2O)[C@H](O)[C@H](O)[C@H]1O [compound 45, rutin] |  | did not provide antiviral activity | inhibitory effect on rotavirus infection in words (rotavirus): low inhibitory effect
18 | 5.21 | CCCCOc1cccc(-c2oc3ccccc3c(=O)c2O)c1 [compound 22] | 25.1 µM |  | 
19 |  | CCOc1cccc(-c2oc3ccccc3c(=O)c2O)c1 [compound 14] | 111 µM |  | 

Row | pIC50 ([1]; flavonols (Table 1)) | Compound | CC50 (MA104 cells; flavonols (Table 1)) | antiviral (antirotavirus) activity in words [1] | other results
20 | 5.12 | O=c1c(O)c(-c2ccccc2OCc2ccccc2)oc2ccccc12 [compound 19] | 45.3 µM | considerable antirotavirus action | 
21 | 5.22 | COc1ccc(-c2oc3ccccc3c(=O)c2O)c(OC)c1OC [compound 12] | 23.8 µM |  | 
22 |  | COc1c(-c2ccc(O)c(O)c2)oc2cc(O)cc(O)c2c1=O [compound 43] |  | conferred an antiviral activity | pIC50 ([1]; flavones (Table 2)): 4.91; CC50 (MA104 cells; flavones (Table 2)): 49.3 µM
23 | 5.42 | O=c1c(O)c(-c2ccc(OCc3ccccc3)cc2)oc2ccccc12 [compound 13] | 22.7 µM | considerable antirotavirus action | 
24 |  | COc1ccc2c(=O)c(O)c(-c3ccccc3)oc2c1 [compound 30] | 29.1 µM |  | 
25 |  | COc1c(OC)c(O)c2c(=O)cc(-c3ccc(O)cc3)oc2c1OC [compound 40] |  |  | pIC50 ([1]; flavones (Table 2)): 5.12; CC50 (MA104 cells; flavones (Table 2)): 22.7 µM
26 |  | quercetrin [compound 46] |  | did not provide antiviral activity | CC50 (MA104 cells; flavones (Table 2)): 27.2 µM
27 |  | O=c1c(O)c(-c2cc(O)ccc2O)oc2ccccc12 [compound 5] | 57.7 µM | did not grant antiviral activity | 
28 |  | C[C@@H]1O[C@@H](Oc2c(-c3ccc(O)c(O)c3)oc3cc(O)cc(O)c3c2=O)[C@H](O)[C@H](O)[C@H]1O [compound 44] |  | did not provide antiviral activity | CC50 (MA104 cells; flavones (Table 2)): 69.6 µM
29 |  | COc1ccc(-c2oc3ccccc3c(=O)c2O)cc1 [compound 7] | 29.1 µM | antiviral action was not observed | 
30 | 5.17 | CCCCOc1ccc(-c2oc3ccccc3c(=O)c2O)cc1OCCCC [compound 25] | 40.8 µM | higher activity | 
31 |  | COc1ccc(-c2cc(=O)c3cc(OCc4ccccc4)ccc3o2)cc1 [compound 48] |  | antiviral activity was not shown | CC50 (MA104 cells; flavones (Table 2)): 21.8 µM
32 | 4.92 | CCOc1ccc(OCC)c(-c2oc3ccccc3c(=O)c2O)c1 [compound 17] | 23.9 µM |  | 
33 |  | COc1ccc(-c2cc(=O)c3c(O)cc(OC)cc3o2)cc1 [compound 50] |  |  | pIC50 ([1]; flavones (Table 2)): 4.88; CC50 (MA104 cells; flavones (Table 2)): 52.4 µM
34 | 5.33 | COc1ccc(-c2oc3cccc(OC)c3c(=O)c2O)cc1 [compound 31] | 26.2 µM |  | 
35 | 4.74 | O=c1c(O)c(-c2cc(O)c(O)c(O)c2)oc2ccccc12 [compound 6] | 27.2 µM |  | 
36 | 5.08 | CCCCOc1ccc2c(=O)c(O)c(-c3ccccc3)oc2c1 [compound 38] | 50.3 µM | Antiviral activity was provided | 
37 |  | O=c1c(O)c(-c2ccc(O)c(O)c2)oc2cc(O)cc(O)c12 [compound 28] | 103 µM | antiviral activity was not observed | 
38 | 4.58 | COc1ccc(-c2oc3ccccc3c(=O)c2O)c(OC)c1 [compound 9] | 52.3 µM |  | 

Row | pIC50 ([1]; flavonols (Table 1)) | Compound | CC50 (MA104 cells; flavonols (Table 1)) | antiviral (antirotavirus) activity in words [1] | other results
39 |  | COc1ccc(-c2cc(=O)c3c(OC)c(OC)c(OC)c(OC)c3o2)cc1OC [compound 55] |  | antiviral effect was not shown | CC50 (MA104 cells; flavones (Table 2)): 38.8 µM
40 | 4.80 | O=c1c(O)c(-c2ccccc2)oc2cc(O)ccc12 [compound 27] | 61.4 µM |  | 
41 |  | CCOc1ccc(-c2oc3ccccc3c(=O)c2O)c(OCC)c1 [compound 16] | 47.8 µM |  | 
42 | 4.88 | COc1ccc(-c2oc3ccccc3c(=O)c2O)cc1OC [compound 10] | 52.3 µM |  | 
43 |  | COc1ccc(-c2cc(=O)c3c(OC)c(OC)c(OC)cc3o2)cc1OC [compound 54] |  |  | pIC50 ([1]; flavones (Table 2)): 5.16; CC50 (MA104 cells; flavones (Table 2)): 41.9 µM
44 | 5.20 | COc1ccc(-c2oc3cc(OC)ccc3c(=O)c2O)cc1 [compound 33] | 26.2 µM |  | 
45 | 4.93 | COc1cc(-c2oc3ccccc3c(=O)c2O)cc(OC)c1OC [compound 11] | 47.5 µM |  | 
46 |  | COc1ccc(-c2cc(=O)c3c(O)cc(O[C@@H]4O[C@H](CO[C@@H]5O[C@@H](C)[C@H](O)[C@@H](O)[C@H]5O)[C@@H](O)[C@H](O)[C@H]4O)cc3o2)cc1O [dosmin] |  |  | pIC50 (rotavirus): 5.00
47 |  | CCOc1ccc2c(=O)c(O)c(-c3ccccc3)oc2c1 [compound 35] | 111 µM |  | 
48 |  | COc1ccc(-c2cc(=O)c3c(O)c(OC)c(OC)cc3o2)cc1 [compound 52] |  |  | pIC50 ([1]; flavones (Table 2)): 4.81; CC50 (MA104 cells; flavones (Table 2)): 23.8 µM
49 | 4.56 | O=c1c(O)c(-c2cccc(O)c2)oc2ccccc12 [compound 2] | 61.4 µM |  | 
50 | 4.84 | O=c1c(O)c(-c2ccc(O)c(O)c2)oc2ccccc12 [compound 4] | 57.7 µM |  | 
51 |  | O=c1c(OS(=O)(=O)O)c(-c2ccc(O)c(O)c2)oc2cc(O)cc(O)c12 [compound 47] |  | conferred an antiviral activity | pIC50 ([1]; flavones (Table 2)): 4.99; CC50 (MA104 cells; flavones (Table 2)): 40.9 µM
52 | 4.93 | COc1ccc(-c2oc3cc(OC)ccc3c(=O)c2O)c(OC)c1 [compound 34] | 47.4 µM |  | 
53 |  | COc1ccc(-c2cc(=O)c3c(O)c(OC)c(OC)c(OC)c3o2)cc1 [compound 51] |  |  | pIC50 ([1]; flavones (Table 2)): 5.14; CC50 (MA104 cells; flavones (Table 2)): 43.6 µM
54 |  | COc1ccc(-c2cc(=O)c3c(OC)c(OC)c(OC)c(OC)c3o2)cc1 [compound 49] |  |  | pIC50 ([1]; flavones (Table 2)): 4.55; CC50 (MA104 cells; flavones (Table 2)): 168 µM
55 |  | COc1ccc([C@@H]2CC(=O)c3c(O)cc(O[C@@H]4O[C@H](CO[C@@H]5O[C@@H](C)[C@H](O)[C@@H](O)[C@H]5O)[C@@H](O)[C@H](O)[C@H]4O)cc3O2)cc1O [hesperidin] |  |  | pIC50 (rotavirus): 5.00
56 |  | COc1cc(-c2oc3c(OC)c(OC)cc(O)c3c(=O)c2OC)ccc1O [compound 59] |  |  | pIC50 ([1]; flavones (Table 2)): 5.16; CC50 (MA104 cells; flavones (Table 2)): 41.7 µM

— article PMC7126014 (Fitoterapia, 2010)
